Source: ChEMBL document CHEMBL1157852, “Modulation of doxorubicin activity in cancer cells by conjugation with fatty acyl and terpenyl hydrazones” (Eur J Med Chem, 2010)
Active and inactive are the calls of the source. No cut-off for these calls is given here.

Columns and labels:
[1] = Cytotoxicity against human vinblastine-resistant KBV1 cells after 24 hrs by MTT assay; assay type: functional, cell-based; conditions: KB-V1, 24 h
Outline: (§1)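 MTT assay. Cells seeded and cultured 24 h, then exposed to compound for 24, 48 or 72 h. MTT added to a final 0.05% (HL-60, 518A2) or 0.1% (KB-V1, MCF-7) for 2 h. Formazan dissolved in 10% SDS/DMSO with 0.6% acetic acid; absorbance read at 570 nm against 630 nm background. Viability taken relative to untreated controls (100%). IC50 from concentration-response curves, mean ± SD of four independent experiments.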

[2] = Cytotoxicity against human 518A2 cells assessed as increase in ROS production at 5 uM after 72 hrs by NBT reduction assay relative to control; assay type: functional
Outline: (§2)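 NBT assay. HL-60 cells (0.5×10⁶/mL) or trypsinised 518A2 cells (5×10⁴/mL) pre-incubated 24 h at 37 °C, then given compound at a final 5 µM for 24 or 72 h. Medium removed; cells incubated with 0.1% NBT for 1 h (HL-60) or 4 h (518A2). Diformazan dissolved in 2 M KOH/DMSO; A630 read against 405 nm. Given as % of untreated controls; double quadruplicates.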

HL-60 [3] = assay: Cytotoxicity against human HL60 cells assessed as increase in ROS production at 5 uM after 24 hrs by NBT reduction assay relative to control; assay type: functional; outline: as §2
HL-60 [4] = assay: Induction of apoptosis in human HL60 cells assessed as DNA ladder formation at 5 uM after 24 hrs by agarose gel electrophoresis; assay type: functional, cell-based
Outline: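 HL-60 cells incubated with 5 µM compound for 24 h, then examined for DNA ladder patterns.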

HL-60 [5] = assay: Induction of apoptosis in human HL60 cells assessed as appearance of intact mitochondria in cytosol at 5 uM after 6 hrs using JC1 dye relative to control; assay type: functional
Outline: (§3)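 Mitochondrial membrane potential measured with JC-1. Cells exposed to 5 µM compound for 6 or 18 h, pelleted at 400 g, stained with 0.2× JC-1 at 37 °C for 15 min (HL-60) or 35 min (518A2), washed and resuspended in PBS. Red fluorescence (ex 585/em 590 nm) and green (ex 510/em 527 nm) read; red/green ratio relative to untreated controls (100%). Mean ± SD, four independent experiments.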

518A2 [6] = assay: Induction of apoptosis in human 518A2 cells assessed as increase of ratio of Bax to Bcl-2 mRNA expression at 5 uM after 6 to 18 hrs by RT-PCR analysis; assay type: functional, cell-based
Outline: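 518A2 cells exposed to 5 µM compound for 6 h or 18 h. bax and bcl-2 mRNA quantified by real-time PCR, normalised to GAPDH, and expressed as the bax/bcl-2 ratio.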

518A2 [7] = assay: Induction of apoptosis in human 518A2 cells assessed as increase of Bcl-2 mRNA expression at 5 uM up to 24 hrs by […] analysis; assay type: functional, cell-based
[8] = Cytotoxicity against human 518A2 cells after 72 hrs by MTT assay; assay type: functional, cell-based; conditions: 518A2, 72 h; outline: as §1
518A2 [9] = assay: Induction of apoptosis in human 518A2 cells assessed as appearance of intact mitochondria in cytosol at 5 uM after 18 hrs using JC1 dye relative to control; assay type: functional; outline: as §3
518A2 [10] = assay: Induction of apoptosis in human 518A2 cells assessed as increase of caspase 3 activity at 5 uM measured up to 12 hrs by luminometric assay; assay type: functional, cell-based
Outline: (§4)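 HL-60 and 518A2 cells treated with 5 µM compound and sampled at intervals from 1 to 24 h. Lysed in 50 mM Tris-HCl pH 7.4, 150 mM NaCl, 1% Triton X-100 with protease inhibitors for 15 min at 4 °C, spun at 800 g. Protein measured by Bradford. Caspase-3/7, -8 and -9 activities read with luminogenic peptide substrates; reported as relative luminescence.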

518A2 [11] = assay: Induction of apoptosis in human 518A2 cells assessed as increase of caspase 9 activity at 5 uM after 8 to 12 hrs by luminometric assay; assay type: functional, cell-based; outline: as §4
[12] = Cytotoxicity against human 518A2 cells after 48 hrs by MTT assay; assay type: functional, cell-based; conditions: 518A2, 48 h; outline: as §1
[13] = Cytotoxicity against human vinblastine-resistant KBV1 cells after 72 hrs by MTT assay; assay type: functional, cell-based; conditions: KB-V1, 72 h; outline: as §1
HL-60 [14] = assay: Cytotoxicity against human HL60 cells after 72 hrs by MTT assay; assay type: functional, cell-based; conditions: HL-60, 72 h; outline: as §1
518A2 [15] = assay: Induction of apoptosis in human 518A2 cells assessed as increase of caspase 8 activity at 5 uM measured up to 12 hrs by luminometric assay; assay type: functional, cell-based; outline: as §4
HL-60 [16] = assay: Induction of apoptosis in human HL60 cells assessed as increase of Bcl-2 mRNA expression at 5 uM up to 24 hrs by […] analysis; assay type: functional, cell-based
[17] = Cytotoxicity against human vinblastine-resistant KBV1 cells after 72 hrs by MTT assay in presence of 24 mM ABC transporter inhibitor verapamil hydrochloride; assay type: functional, cell-based; conditions: KB-V1, 72 h, in the assay text read “24 uM” for “24 mM”
Outline: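 MTT viability assay on P-gp-overexpressing KB-V1/Vbl cells with 24 µM verapamil hydrochloride added before the compound; 72 h exposure. Formazan read at 570/630 nm relative to untreated controls. IC50 from concentration-response curves, mean ± SD of four independent experiments.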

518A2 [18] = assay: Induction of apoptosis in human 518A2 cells assessed as appearance of intact mitochondria in cytosol at 5 uM after 6 hrs using JC1 dye relative to control; assay type: functional; outline: as §3
[19] = Cytotoxicity against human 518A2 cells assessed as increase in ROS production at 5 uM after 24 hrs by NBT reduction assay relative to control; assay type: functional; outline: as §2
HL-60 [20] = assay: Induction of apoptosis in human HL60 cells assessed as increase of caspase 3 activity at 5 uM after 12 hrs by luminometric assay; assay type: functional, cell-based; outline: as §4
[21] = Cytotoxicity against human vinblastine-resistant KBV1 cells after 48 hrs by MTT assay; assay type: functional, cell-based; conditions: KB-V1, 48 h; outline: as §1
HL-60 [22] = assay: Induction of apoptosis in human HL60 cells assessed as increase of caspase 8 activity at 5 uM after 4 to 24 hrs by luminometric assay; assay type: functional, cell-based; outline: as §4
HL-60 [23] = assay: Induction of apoptosis in human HL60 cells assessed as increase of Bax mRNA expression at 5 uM up to 24 hrs by […] analysis; assay type: functional, cell-based
HL-60 [24] = assay: Induction of apoptosis in human HL60 cells assessed as appearance of intact mitochondria in cytosol at 5 uM after 18 hrs using JC1 dye relative to control; assay type: functional; outline: as §3
HL-60 [25] = assay: Induction of apoptosis in human HL60 cells assessed as increase of caspase 3 activity at 5 uM after 4 hrs by luminometric assay; assay type: functional, cell-based; outline: as §4
[26] = Cytotoxicity against human 518A2 cells after 24 hrs by MTT assay; assay type: functional, cell-based; conditions: 518A2, 24 h; outline: as §1
HL-60 [27] = assay: Cytotoxicity against human HL60 cells after 48 hrs by MTT assay; assay type: functional, cell-based; conditions: HL-60, 48 h; outline: as §1
HL-60 [28] = assay: Cytotoxicity against human HL60 cells assessed as increase in ROS production at 5 uM after 72 hrs by NBT reduction assay relative to control; assay type: functional; outline: as §2
HL-60 [29] = assay: Cytotoxicity against human HL60 cells after 24 hrs by MTT assay; assay type: functional, cell-based; conditions: HL-60, 24 h; outline: as §1
HL-60 [30] = assay: Induction of apoptosis in human HL60 cells assessed as increase of caspase 9 activity at 5 uM after 12 hrs by luminometric assay; assay type: functional, cell-based
Outline: (§5)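 HL-60 leukaemia cells were treated with test compound and sampled at intervals from 1 to 24 h. Protein was measured by Bradford. Caspase-9 (Caspase-Glo 8 for line 1) was read from a luminogenic peptide substrate as relative luminescence.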

HL-60 [31] = assay: Induction of apoptosis in human HL60 cells assessed as increase of caspase 3 activity at 5 uM after 8 to 18 hrs by luminometric assay; assay type: functional, cell-based; outline: as §4
MCF7 [32] = assay: Cytotoxicity against human topotecan-resistant MCF7 cells after 24 hrs by MTT assay; assay type: functional, cell-based; conditions: MCF7, 24 h; outline: as §1
MCF7 [33] = assay: Cytotoxicity against human topotecan-resistant MCF7 cells after 72 hrs by MTT assay; assay type: functional, cell-based; conditions: MCF7, 72 h; outline: as §1
HL-60 [34] = assay: Induction of apoptosis in human HL60 cells assessed as increase of caspase 8 activity at 5 uM after 8 to 18 hrs by luminometric assay; assay type: functional, cell-based; outline: as §5
MCF7 [35] = assay: Cytotoxicity against human topotecan-resistant MCF7 cells after 48 hrs by MTT assay; assay type: functional, cell-based; conditions: MCF7, 48 h; outline: as §1
HL-60 [36] = assay: Induction of apoptosis in human HL60 cells assessed as increase of caspase 9 activity at 5 uM measured up to 24 hrs by luminometric assay; assay type: functional, cell-based; outline: as §5
HL-60 [37] = assay: Induction of apoptosis in human HL60 cells assessed as increase of ratio of Bax to Bcl-2 mRNA expression at 5 uM after 6 to 18 hrs by RT-PCR analysis; assay type: functional, cell-based
Outline: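 Real-time PCR of bax and bcl-2 mRNA in HL-60 cells after 6 h and 18 h exposure to test compound. Each gene was normalised to GAPDH, and the bax/bcl-2 expression ratio was reported.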

518A2 [38] = assay: Induction of apoptosis in human 518A2 cells assessed as increase of caspase 8 activity at 5 uM after 6 hrs by luminometric assay; assay type: functional, cell-based; outline: as §4
HL-60 [39] = assay: Induction of apoptosis in human HL60 cells assessed as increase of caspase 8 activity at 5 uM after 12 hrs by luminometric assay; assay type: functional, cell-based; outline: as §4
HL-60 [40] = assay: Induction of apoptosis in human HL60 cells assessed as increase of caspase 8 activity at 5 uM after 24 hrs by luminometric assay; assay type: functional, cell-based; outline: as §4
HL-60 [41] = assay: Induction of apoptosis in human HL60 cells assessed as increase of caspase 3 activity at 5 uM after 18 hrs by luminometric assay; assay type: functional, cell-based; outline: as §4
518A2 [42] = assay: Induction of apoptosis in human 518A2 cells assessed as increase of caspase 3 activity at 5 uM after 8 hrs by luminometric assay; assay type: functional, cell-based; outline: as §4

SMILES	IC50 [1] [nM]	Activity [2] [%]	Activity (HL-60 [3]) [%]	Activity (HL-60 [4])	Activity (HL-60 [5]) [%]	Activity (518A2 [6])	IC50 [8] [nM]	Activity (518A2 [9]) [%]	IC50 [12] [nM]	IC50 [13] [nM]	IC50 (HL-60 [14]) [nM]	Activity (518A2 [18]) [%]	Activity [19] [%]	IC50 [21] [nM]	Activity (HL-60 [24]) [%]	IC50 [26] [nM]	IC50 (HL-60 [27]) [nM]	Activity (HL-60 [28]) [%]	IC50 (HL-60 [29]) [nM]	Activity (HL-60 [30])	further results
COc1cccc2c1C(=O)c1c(O)c3c(c(O)c1C2=O)C[C@@](O)(C(=O)CO)C[C@@H]3O[C@H]1C[C@H](N)[C@H](O)[C@H](C)O1.Cl [DOXORUBICIN HYDROCHLORIDE]	59900	15.4	2.8	Active	83	Active	120	74	170	18300	80	98	2.5	35600	28	340	100	5.6	220	Active	Activity (518A2 [7]): inactive; Activity (518A2 [10]): inactive; Activity (518A2 [11]): Active; Activity (518A2 [15]): inactive; Activity (HL-60 [16]): Active; IC50 [17]: 1020 nM; Activity (HL-60 [20]): Active; Activity (HL-60 [22]): Active; Activity (HL-60 [23]): inactive; Activity (HL-60 [25]): Active
CC/C=C\C/C=C\C/C=C\CCCCCCCC(=O)N/N=C(\CO)[C@]1(O)Cc2c(O)c3c(c(O)c2[C@@H](O[C@H]2C[C@H](N)[C@H](O)[C@H](C)O2)C1)C(=O)c1c(OC)cccc1C3=O.Cl [DOXORUBICIN LINOLENOYLHYDRAZONE HYDROCHLORIDE]	40800	45.1	1	Active	103	Active	140	96	320	14000	810	120	2.9	20500	71	7400	1200	3	5100	–	Activity (HL-60 [31]): Active; IC50 (MCF7 [32]): 5700 nM; IC50 (MCF7 [33]): 3600 nM; Activity (HL-60 [34]): Active; IC50 (MCF7 [35]): 4300 nM; Activity (HL-60 [36]): inactive; Activity (HL-60 [37]): Active
COc1cccc2c1C(=O)c1c(O)c3c(c(O)c1C2=O)C[C@@](O)(/C(CO)=N/NC(=O)CC(=O)O[C@@H]1C[C@H](C)CC[C@H]1C(C)C)C[C@@H]3O[C@H]1C[C@H](N)[C@H](O)[C@H](C)O1.Cl [DOXORUBICIN MENTHOXYCARBONYLACETYLHYDRAZONE HYDROCHLORIDE]	17800	16.2	3.8	Active	76	Active	140	61	540	10300	230	93	3	18400	36	710	260	11.2	570	Active	Activity (518A2 [38]): Active; IC50 (MCF7 [32]): 8400 nM; IC50 (MCF7 [33]): 2700 nM; Activity (HL-60 [39]): Active; Activity (HL-60 [40]): Active; Activity (HL-60 [41]): Active; IC50 (MCF7 [35]): 3800 nM; Activity (518A2 [42]): Active; Activity (HL-60 [37]): Active
